Assay results published in paper PMC12079591 (ACS Omega, 2025).
Like-named read-outs stand apart in the source and are kept apart here. One block for each compound: values may come before it.

Columns and labels:
[1] = test system: H1975; assay: Cell proliferation assay; assay type: cell-based; conditions: read-out: IC50 H1975; lung carcinoma; mean ± SD (n ≥ 2)
Procedure, shortened: (§1)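 Mycoplasma-negative, STR-authenticated cells were seeded at 4000−6000/well and kept overnight at 37 °C, 5% CO2. Graded test compound concentrations or solvent control were added to triplicate wells. Adherent lines were read by SRB (OD 510 nm) and suspension lines by MTT (OD 570 nm). IC50 was obtained by nonlinear regression. Results are means ± SD (n ≥ 2).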

[2] = test system: NUGC-3; assay: Cell proliferation assay; assay type: cell-based; conditions: read-out: IC50 NUGC-3; gastric carcinoma; mean ± SD (n ≥ 2)
Procedure, shortened: as §1

[3] = test system: K562; assay: Cell proliferation assay; assay type: cell-based
Procedure, shortened: as §1

[4] = test system: KATO III; assay: Cell proliferation assay; assay type: cell-based; conditions: read-out: IC50 KATO III; gastric carcinoma; mean ± SD (n ≥ 2)
Procedure, shortened: as §1

[5] = test system: MDA-MB-231 cells; assay: Cell cycle analysis by flow cytometry; assay type: cell-based, human; conditions: MDA-MB-231, 24 h treatment
Procedure, shortened: (§2)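 Cells were seeded in 12-well plates overnight, then exposed to test compound for 24 h. Cells were trypsinized, washed in cold PBS and fixed overnight in 70% ethanol at −20 °C. After two PBS washes they were stained 30 min at 37 °C with 50 μg/mL propidium iodide plus 20 μg/mL RNase A. About 10,000 cells were acquired by flow cytometry. Results are means ± SD; two-tailed unpaired t test.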

[6] = test system: PC-3 cells; assay: Cell cycle analysis by flow cytometry; assay type: cell-based, human; conditions: PC-3, 24 h treatment
Procedure, shortened: as §2

[7] = test system: HCT116; assay: Cell proliferation assay; assay type: cell-based; conditions: read-out: IC50 HCT116; colorectal carcinoma; mean ± SD (n ≥ 2)
Procedure, shortened: as §1

[8] = test system: MDA-MB-231; assay: Cell proliferation assay; assay type: cell-based, human
Procedure, shortened: as §1

[9] = test system: MDR1; assay: Western blot of MDR1 in K562/ADR; assay type: cell-based; conditions: 48 h, concentration-dependent
Procedure, shortened: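 K562 and K562/ADR cells were seeded in 12-well plates overnight and treated with a concentration gradient of test compound for 48 h. Lysates in SDS sample buffer (equal protein) were separated by SDS-PAGE and transferred to PVDF. MDR1 was probed with primary and HRP-conjugated secondary antibodies and detected by ECL.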

[10] = test system: P-AKT, P-STAT3, P-STAT5, P-P38; assay: Western blot of JAK/STAT5, PI3K/AKT and p38 MAPK pathways; assay type: cell-based, human; conditions: MDA-MB-231 and PC-3 cells, 24 h, concentration-dependent
Procedure, shortened: (§3)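 MDA-MB-231 and PC-3 cells were seeded in 12-well plates overnight, then exposed to a concentration gradient of test compound. Cells were lysed in SDS sample buffer, and equal protein amounts were run on SDS-PAGE and transferred to PVDF. Membranes were probed with primary antibodies, then HRP-conjugated secondary antibodies, and detected by ECL chemiluminescence.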

[11] = test system: DOHH2; assay: Cell proliferation assay; assay type: cell-based; conditions: read-out: IC50 DOHH2; diffuse large B cell lymphoma; mean ± SD (n ≥ 2)
Procedure, shortened: as §1

[12] = test system: NCI-H460; assay: Cell proliferation assay; assay type: cell-based; conditions: read-out: IC50 NCI-H460; lung carcinoma; mean ± SD (n ≥ 2)
Procedure, shortened: as §1

[13] = test system: MV-4-11; assay: Cell proliferation assay; assay type: cell-based; conditions: read-out: IC50 MV-4-11; acute myeloid leukemia; mean ± SD (n ≥ 2)
Procedure, shortened: as §1

[14] = test system: SUDHL-4; assay: Cell proliferation assay; assay type: cell-based; conditions: read-out: IC50 SUDHL-4; diffuse large B cell lymphoma; mean ± SD (n ≥ 2)
Procedure, shortened: as §1

[15] = test system: K562/ADR; assay: Cell proliferation assay, multidrug-resistant K562/ADR; assay type: cell-based; conditions: for RF (resistance factor): K562/ADR versus K562; for IC50: read-out: IC50 K562/ADR
Procedure, shortened: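 K562/ADR cells were derived from parental K562 by stepwise increases in ADR concentration. Proliferation was measured by the SRB (adherent) or MTT (suspension) method: 4000−6000 cells/well seeded overnight at 37 °C, 5% CO2, graded test compound in triplicate wells. IC50 was obtained by nonlinear regression. The resistance factor compares K562/ADR with parental K562. Results are means ± SD (n ≥ 2).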

[16] = test system: cyclin A2, cyclin B1, and cyclin D1; assay: Western blot of cell cycle-related proteins; assay type: cell-based, human; conditions: MDA-MB-231 and PC-3 cells, 24 h, dose-dependent
Procedure, shortened: as §3

[17] = test system: A-431; assay: Cell proliferation assay; assay type: cell-based; conditions: read-out: IC50 A-431; squamous cell carcinoma; mean ± SD (n ≥ 2)
Procedure, shortened: as §1

[18] = test system: HPAF-II; assay: Cell proliferation assay; assay type: cell-based; conditions: read-out: IC50 HPAF-II; pancreatic carcinoma; mean ± SD (n ≥ 2)
Procedure, shortened: as §1

[19] = test system: PC-3; assay: Cell proliferation assay; assay type: cell-based, human
Procedure, shortened: as §1

[20] = Boron biodistribution of compound 1d by ICP-mass; assay type: in vivo, mice; conditions: 3 h postinjection
Procedure, shortened: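 Mice bearing subcutaneous tumours got a single intraperitoneal injection of 2 mg test compound in saline/DMSO and were sacrificed at 3 h. Blood was taken by cardiac puncture, and major organs and tumour were harvested and weighed. Tissue was digested 2 days at room temperature in 1 mL 1:1 concentrated H2SO4/HNO3, diluted 100-fold in water and filtered (0.22 μm). Boron was measured by ICP-OES and ICP-MS as μg/g tissue.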

[21] = read-out: IC50 K562, chronic myeloid leukemia, mean ± SD (n ≥ 2)
[22] = read-out: IC50 K562, parental cell line, mean ± SD (n ≥ 2)
[23] = read-out: IC50 MDA-MB-231, breast carcinoma, mean ± SD (n ≥ 2)
[24] = multidrug-resistant subline, mean ± SD (n ≥ 2)
[25] = read-out: IC50 PC-3, prostate carcinoma, mean ± SD (n ≥ 2)
[26] = Homo sapiens, K562, read-out: IC50 K562

- IC50 [1]: 5.63 ± 0.3 µM
- IC50 [3, 21]: 4.52 ± 0.8 µM
- IC50 [7]: 2.86 ± 0.23 µM
- IC50 [8, 23]: 5.46 ± 0.61 µM
- IC50 [12]: 3.19 ± 0.18 µM
- IC50 [13]: 5.45 ± 0.26 µM
- IC50 [14]: 4.29 ± 0.54 µM
- IC50 [15, 24]: 3.04 ± 0.0347 µM
- IC50 [17]: 4.86 ± 0.21 µM
- IC50 [19, 25]: 4.99 ± 2.76 µM
Compound: 3-(1,2-Dicarba-closo-dodecarboranyl)-4-oxo-4H-chromen-7-yl Sulfurofluoridate [Compound 1m]
- IC50 [2]: 2.54 ± 0.37 µM
- IC50 [3, 22]: 4.52 ± 0.806 µM
- IC50 [4]: 3.55 ± 0.15 µM
- effect on cell cycle distribution [5]: caused G0/G1 cell cycle arrest
- effect on cell cycle distribution [6]: caused G0/G1 cell cycle arrest
- expression of MDR1 [9]: significantly inhibited
- P-P38 expression [10]: upregulating
- expression of P-AKT, P-STAT3, and P-STAT5 [10]: reduced
- IC50 [11]: 1.93 ± 0.12 µM
- RF (resistance factor) [15]: 0.67
- expression of cyclin A2, cyclin B1, and cyclin D1 [16]: downregulated
- IC50 [18]: 2.67 ± 0.55 µM

- IC50 [3, 26]: 0.0267 ± 0.00082 µM
- IC50 ([15]; Homo sapiens, K562/Adr): 2.84 ± 1.06 µM
Compound: COc1cccc2c1C(=O)c1c(O)c3c(c(O)c1C2=O)C[C@@](O)(C(=O)CO)C[C@@H]3O[C@H]1C[C@H](N)[C@H](O)[C@H](C)O1 [adriamycin]
- RF (resistance factor) [15]: 106.35

- IC50 ([8]; Homo sapiens, MDA-MB-231, read-out: IC50 MDA-MB-231): > 100 µM
- IC50 ([19]; Homo sapiens, PC-3, read-out: IC50 PC-3): > 100 µM
Compound: COc1ccc(-c2coc3cc(O)ccc3c2=O)cc1 [formononetin, reference compound]

- IC50 [3, 26]: 0.00157 ± 0.0015 µM
- IC50 ([15]; Homo sapiens, K562/Adr): > 10 µM
Compound: CC(=O)O[C@H]1C(=O)[C@@]2(C)[C@H]([C@H](OC(=O)c3ccccc3)[C@]3(O)C[C@H](OC(=O)[C@H](O)[C@@H](NC(=O)c4ccccc4)c4ccccc4)C(C)=C1C3(C)C)[C@]1(OC(C)=O)CO[C@@H]1C[C@@H]2O [paclitaxel]
- RF (resistance factor) [15]: >6000
- RF (resistance factor) ([15]; listed as PTX): over 6000

- IC50 [3, 26]: 0.00157 ± 0.00112 µM
- IC50 ([15]; Homo sapiens, K562/Adr): 0.326 ± 0.0425 µM
Compound: CCC1=C[C@@H]2CN(C1)Cc1c([nH]c3ccccc13)[C@@](C(=O)OC)(c1cc3c(cc1OC)N(C)[C@H]1[C@@](O)(C(=O)OC)[C@H](OC(C)=O)[C@]4(CC)C=CCN5CC[C@]31[C@@H]54)C2 [vinorelbine]
- RF (resistance factor) [15]: 230.86

More lines, now with the values behind:

Compound: 3-(1,2-Dicarba-closo-dodecarboranyl)-7-hydroxy-4H-chromen-4-one [Compound 1d]
- IC50 [1]: 5.27 ± 0.63 µM
- IC50 [2]: 3.36 ± 0.02 µM
- IC50 [3, 21]: 5.29 ± 0.86 µM
- IC50 [3, 22]: 5.29 ± 0.861 µM
- IC50 [4]: 4.38 ± 0.04 µM
- effect on cell cycle distribution [5]: caused G0/G1 cell cycle arrest
- effect on cell cycle distribution [6]: caused G0/G1 cell cycle arrest
- IC50 [7]: 3.42 ± 0.22 µM
- IC50 [8, 23]: 5.59 ± 1.82 µM
- expression of MDR1 [9]: significantly inhibited
- P-P38 expression [10]: upregulating
- expression of P-AKT, P-STAT3, and P-STAT5 [10]: reduced
- brain/blood uptake ratio (boron) [20]: 0.45
- boron content in blood ([20]; 2 mg intraperitoneal, mice): 2.28 ± 0.99 µg/g
- boron content in brain ([20]; 2 mg intraperitoneal, mice): 1.03 ± 0.43 µg/g
- boron content in liver ([20]; 2 mg intraperitoneal, mice): 56.37 ± 4.71 µg/g
- boron content in pancreas ([20]; 2 mg intraperitoneal, mice): 40.74 ± 4.67 µg/g
- boron content in tumor ([20]; 2 mg intraperitoneal, mice): 2.18 ± 1.18 µg/g
- IC50 [11]: 2.78 ± 0.26 µM
- IC50 [12]: 4.24 ± 0.9 µM
- IC50 [13]: 4.25 ± 0.34 µM
- IC50 [14]: 5.4 ± 0.48 µM
- RF (resistance factor) [15]: 0.93
- IC50 [15, 24]: 4.91 ± 0.094 µM
- expression of cyclin A2, cyclin B1, and cyclin D1 [16]: downregulated
- IC50 [17]: 4.09 ± 0.46 µM
- IC50 [18]: 3.56 ± 0.38 µM
- IC50 [19, 25]: 5.24 ± 1.9 µM

Compound: 7-(Benzyloxy)-3-(1,2-dicarba-closo-dodecarboranyl)-4H-chromen-4-one [Compound 1c]
- IC50 [8, 23]: 65.3 ± 5.39 µM
- IC50 [19, 25]: 72.4 ± 1.06 µM

Compound: 3-(1,2-Dicarba-closo-dodecarboranyl)-7-methoxy-4H-chromen-4-one [Compound 1b]
- IC50 [8, 23]: 47.5 ± 7.39 µM
- IC50 [19, 25]: 54.7 ± 6.26 µM

Compound: 3-(1,2-Dicarba-closo-dodecarboranyl)-5,7-dimethoxy-4H-chromen-4-one [Compound 1e]
- IC50 [8, 23]: 55.8 ± 6.71 µM
- IC50 [19, 25]: 53.1 ± 0.73 µM

Compound: 3-(1,2-Dicarba-closo-dodecarboranyl)-5-hydroxy-7-methoxy-4H-chromen-4-one [Compound 1f]
- IC50 [8, 23]: > 100 µM
- IC50 [19, 25]: > 100 µM
